Measured values taken from ChEMBL document CHEMBL1141826, “From a phagostimulant natural product to semisynthetic antifeedants against Spodoptera littoralis larvae: chemical transformations of the neoclerodane diterpenoid scutegalin B” (J Nat Prod, 1999).

Assays:
Spodoptera littoralis [1] = experiment: Antifeedant activity against sixth stadium larvae of Spodoptera littoralis assessed as antifeedant index at 100 ppm after 16 hrs; format: functional
How it was run: (§1)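 Choice test: sixth-stadium larvae were starved 4 h and each placed in a Petri dish with two sucrose-treated glass-fiber disks (100 μL 0.05 M, 2.1 cm), one a control and one carrying compound at 100 ppm. Disks were reweighed, and index = [(C−T)/(C+T)]×100 from weights eaten. Negative values mean phagostimulation. 10 replications; Wilcoxon signed-ranks test, P<0.05.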

Spodoptera littoralis [2] = experiment: Antifeedant activity against sixth stadium larvae of Spodoptera littoralis after 16 hrs; format: functional, organism-based
How it was run: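 No-choice feeding test: glass-fiber disks (2.1 cm) made palatable with 100 μL 0.05 M sucrose, then treated with 100 μL of test solution at 1, 10, 100 or 1000 ppm and offered to S. littoralis larvae. Ended at 16 h, when 50% of control disks were consumed. Disks were reweighed, and EC50 for 50% reduction in feeding was estimated relative to the sucrose control. 10 replications per concentration.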

Spodoptera littoralis [3] = experiment: Phagostimulant activity against sixth stadium larvae of Spodoptera littoralis assessed as antifeedant index at 100 ppm after 16 hrs; format: functional; how it was run: as §1

SMILES	Activity (Spodoptera littoralis [1]) [%]	EC50 (Spodoptera littoralis [2]) [ppm]	Activity (Spodoptera littoralis [3]) [%]
CC(=O)O[C@H]1C(=O)[C@@H](C)[C@](C)(CC[C@H]2CCOC2=O)[C@H]2C[C@@H]3C[C@]4(CO4)[C@@]21C(=O)O3	44.1	> 1000	–
C/C=C(\C)C(=O)O[C@H]1O[C@@H]2C[C@@H]3[C@@](C)(CC[C@H]4CCOC4=O)[C@H](C)[C@@H](O)[C@H](OC(C)=O)[C@]13[C@@]1(CO1)C2	29.3	> 1000	–
CC(=O)O[C@@H]1C[C@@H]2[C@@](C)(CC[C@H]3CCOC3=O)[C@H](C)[C@@H](OC(C)=O)[C@H](OC(C)=O)[C@@]2(C=O)[C@@]2(CO2)C1	17.2	–	–
C/C=C(\C)C(=O)O[C@H]1O[C@@H]2C[C@@H]3[C@@](C)(CC[C@@H](CCOC(C)=O)COC(C)=O)[C@H](C)[C@@H](OC(C)=O)[C@H](OC(C)=O)[C@]13[C@@]1(CO1)C2	–	–	-0.4
C/C=C(\C)C(=O)O[C@H]1O[C@@H]2C[C@@H]3[C@@](C)(CC[C@H]4CCO[C@H]4O)[C@H](C)[C@@H](O)[C@H](OC(C)=O)[C@]13[C@@]1(CO1)C2 [SCUTEGALIN B]	–	870	-27
CC(=O)OCC[C@H](CC[C@@]1(C)[C@H](C)[C@@H](OC(C)=O)[C@H](OC(C)=O)[C@]23[C@@H]1C[C@H](C[C@]21CO1)O[C@@H]3O)COC(C)=O	–	–	-38.8
C/C=C(\C)C(=O)O[C@H]1O[C@@H]2C[C@@H]3[C@@](C)(CC[C@H]4CCOC4=O)[C@H](C)C(=O)[C@H](OC(C)=O)[C@]13[C@@]1(CO1)C2	36.5	350	–
C/C=C(\C)C(=O)O[C@H]1O[C@@H]2C[C@@H]3[C@@](C)(CC[C@H]4CCOC4=O)[C@H](C)[C@@H](OC(C)=O)[C@H](O)[C@]13[C@@]1(CO1)C2	18.6	> 1000	–
CC(=O)O[C@@H]1[C@@H](C)[C@](C)(CC[C@H]2CCOC2=O)[C@H]2C[C@@H]3C[C@]4(CO4)[C@]2([C@@H](O)O3)[C@H]1OC(C)=O	34	> 1000	–
CC(=O)OC1O[C@@H]2C[C@@H]3[C@@](C)([C@@H]4C[C@H]5C=CO[C@H]5O4)[C@H](C)C[C@H](OC(C)=O)[C@]13[C@@]1(CO1)C2 (some centres not stated) [JODRELLIN A]	92	–	–
CC(=O)O[C@@H]1[C@@H](C)[C@](C)(CC[C@H]2CCOC2=O)[C@H]2C[C@@H]3C[C@]4(CO4)[C@]2([C@@H](OC(=O)C(C)C)O3)[C@H]1O	37.5	> 1000	–
CC(=O)O[C@@H]1[C@@H](C)[C@](C)(CC[C@H]2CCOC2=O)[C@H]2C[C@@H]3C[C@]4(CO4)[C@]2([C@@H](O)O3)[C@H]1O	67	51	–
C/C=C(\C)C(=O)O[C@H]1O[C@@H]2C[C@@H]3[C@@](C)(CC[C@H](CO)CCO)[C@H](C)[C@@H](OC(C)=O)[C@H](OC(C)=O)[C@]13[C@@]1(CO1)C2	18.8	–	–
CC(=O)O[C@H]1C[C@@H](C)[C@](C)([C@@H]2C[C@H]3C=CO[C@H]3O2)[C@H]2C[C@@H]3C[C@]4(CO4)[C@]12C(OC(=O)C(C)C)O3 (some centres not stated) [JODRELLIN B]	100	–	–
C/C=C(\C)C(=O)O[C@H]1C[C@H](C)[C@](C)([C@@H](O)CC2=CC(=O)OC2)[C@H]2CCC[C@]3(CO3)[C@]12COC(C)=O [SCUTALPIN C]	96.8	< 1	–
CC(=O)OCC[C@H](CC[C@@]1(C)[C@H](C)[C@@H](OC(C)=O)[C@H](OC(C)=O)[C@]23C(=O)O[C@H](C[C@H]12)C[C@]31CO1)COC(C)=O	–	–	-27.4
CC(=O)O[C@@H]1[C@@H](C)[C@](C)(CC[C@H]2CCOC2=O)[C@H]2C[C@@H](OC(=O)C(C)C)C[C@]3(CO3)[C@]2(C=O)[C@H]1OC(C)=O	–	–	-10
CO[C@H]1O[C@@H]2C[C@@H]3[C@@](C)(CC[C@H]4CCOC4=O)[C@H](C)[C@@H](OC(C)=O)[C@H](OC(C)=O)[C@]13[C@@]1(CO1)C2	–	–	-29.5
